ChEMBL document CHEMBL1130078, “Discovery of an orally active series of isoxazoline glycoprotein IIb/IIIa antagonists” (J Med Chem, 1997)
pIC50: −log10 of the molar value. One block for each compound: values may come before it.

Columns and labels:
[1] = molecular target: T1, Integrin alpha-IIb/beta-3 (Homo sapiens, UniProt P05106+P08514)
Canis familiaris [2] = experiment: Inhibition of ex vivo platelet aggregation after intravenous administration of bolus dose of 0.025 mg/kg to dog; assay type: functional; settings: Canis lupus familiaris
Outline: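 Dogs given an iv bolus. Ex vivo ADP (100 μM)-induced platelet aggregation measured in samples taken over 5 h.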

[3] = molecular target: T1, Integrin alpha-IIb/beta-3; remark: listed apart in the source
Rhesus monkey [4] = experiment: Inhibition of ex vivo aggregation over 12 hr after oral dose of 0.3 mg/kg to rhesus monkey; assay type: functional, Cercopithecidae; settings: Macaca mulatta
Outline: (§1)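 Rhesus monkeys of either sex, 8–15 years, 6–10 kg, at least two animals/sex per dose, n = 8. Oral gavage by feeding tube of a solution in 0.9% saline (0.5 mL/kg), then water flush. Blood was drawn at various time points from the femoral or saphenous vein into citrate for ex vivo ADP (100 μM)-induced aggregation.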

Canis familiaris [5] = experiment: Inhibition of platelet aggregation for 12 hr after oral dose of 0.3-0.4 mg/kg to dog; assay type: functional, Canis lupus familiaris
Outline: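 Dogs dosed orally at 0.1–0.4 mg/kg; ex vivo ADP (100 μM)-induced platelet aggregation followed over time up to 12 h, n = 4.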

Rhesus monkey [6] = experiment: Inhibition of ex vivo aggregation in 2 hr after oral dose of 0.3 mg/kg to rhesus monkey; assay type: functional, Cercopithecidae; settings: Macaca mulatta
Outline: as §1

[7] = molecular target: T1, Integrin alpha-IIb/beta-3; experiment: In vitro inhibition of ADP-induced platelet aggregation in human platelet rich plasma (hPRP); assay type: functional, cell-free

T1 sequence (P05106 27-788 limits assumed): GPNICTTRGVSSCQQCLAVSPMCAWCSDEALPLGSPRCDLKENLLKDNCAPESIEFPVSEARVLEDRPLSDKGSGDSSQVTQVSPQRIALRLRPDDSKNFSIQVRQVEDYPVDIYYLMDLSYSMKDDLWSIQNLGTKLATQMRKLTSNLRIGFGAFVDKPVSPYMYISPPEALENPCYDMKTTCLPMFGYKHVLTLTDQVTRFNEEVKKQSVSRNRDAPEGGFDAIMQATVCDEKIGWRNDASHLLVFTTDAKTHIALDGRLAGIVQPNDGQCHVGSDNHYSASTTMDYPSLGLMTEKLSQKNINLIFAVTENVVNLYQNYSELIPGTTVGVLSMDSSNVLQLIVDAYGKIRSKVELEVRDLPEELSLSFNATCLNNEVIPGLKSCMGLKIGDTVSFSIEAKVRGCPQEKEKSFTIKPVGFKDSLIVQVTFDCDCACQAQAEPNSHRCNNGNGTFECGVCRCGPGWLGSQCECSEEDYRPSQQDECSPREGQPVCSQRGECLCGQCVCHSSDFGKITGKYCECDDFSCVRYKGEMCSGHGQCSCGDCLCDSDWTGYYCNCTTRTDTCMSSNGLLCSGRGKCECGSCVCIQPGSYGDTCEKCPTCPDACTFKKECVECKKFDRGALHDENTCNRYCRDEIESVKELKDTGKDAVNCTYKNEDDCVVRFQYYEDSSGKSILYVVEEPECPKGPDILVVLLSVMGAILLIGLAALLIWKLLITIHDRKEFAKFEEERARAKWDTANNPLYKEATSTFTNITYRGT
T1 sequence (P08514 32-887 limits assumed): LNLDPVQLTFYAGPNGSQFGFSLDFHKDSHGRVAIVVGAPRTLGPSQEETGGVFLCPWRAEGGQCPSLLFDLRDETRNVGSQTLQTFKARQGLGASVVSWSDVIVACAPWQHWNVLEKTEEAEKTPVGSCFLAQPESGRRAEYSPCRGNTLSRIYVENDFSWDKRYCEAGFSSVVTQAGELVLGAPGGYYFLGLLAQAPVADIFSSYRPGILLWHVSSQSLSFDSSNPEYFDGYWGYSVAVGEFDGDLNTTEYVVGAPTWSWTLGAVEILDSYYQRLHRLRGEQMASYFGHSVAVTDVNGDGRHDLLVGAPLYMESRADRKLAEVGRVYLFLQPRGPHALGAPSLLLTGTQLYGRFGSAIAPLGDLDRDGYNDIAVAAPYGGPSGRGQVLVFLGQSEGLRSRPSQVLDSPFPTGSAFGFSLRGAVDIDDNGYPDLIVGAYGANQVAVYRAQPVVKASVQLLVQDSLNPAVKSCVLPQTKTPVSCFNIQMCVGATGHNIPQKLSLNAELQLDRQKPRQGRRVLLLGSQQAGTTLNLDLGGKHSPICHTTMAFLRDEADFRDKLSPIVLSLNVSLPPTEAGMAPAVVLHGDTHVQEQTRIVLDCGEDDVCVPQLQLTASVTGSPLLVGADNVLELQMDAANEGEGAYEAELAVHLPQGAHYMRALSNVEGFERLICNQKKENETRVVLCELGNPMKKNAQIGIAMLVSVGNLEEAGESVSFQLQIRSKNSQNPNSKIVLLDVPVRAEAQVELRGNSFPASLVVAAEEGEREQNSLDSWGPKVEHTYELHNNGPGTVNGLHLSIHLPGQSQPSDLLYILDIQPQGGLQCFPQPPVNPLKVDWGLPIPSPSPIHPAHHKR
T1 sequence (P08514 891-1039 limits assumed): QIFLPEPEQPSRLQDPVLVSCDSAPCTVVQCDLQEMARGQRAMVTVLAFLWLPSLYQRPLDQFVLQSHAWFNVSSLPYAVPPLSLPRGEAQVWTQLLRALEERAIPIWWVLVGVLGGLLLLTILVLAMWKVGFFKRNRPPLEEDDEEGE

pIC50 [1]: 9.60
pIC50 [3]: 7.96
SMILES: CCCCOC(=O)N[C@@H](CNC(=O)C[C@H]1CC(c2ccc(C(=N)N)cc2)=NO1)C(=O)O
inhibition in vivo at 0.025 mg/kg (Canis familiaris [2]): 90%

SMILES: CCCCOC(=O)N[C@@H](CNC(=O)CC1CC(c2ccc(C(=N)N)cc2)=NO1)C(=O)OC.Cl (some centres not stated)
inhibition in vivo at 0.3 mg/kg (Rhesus monkey [4]): 60%
Inhibition (Canis familiaris [5]): >60%
inhibition in vivo at 0.3 mg/kg (Rhesus monkey [6]): 90%

pIC50 [7]: 6.62
SMILES: N=C(N)c1ccc(C2=NOC(CC(=O)NCCC(=O)O)C2)cc1 (configuration not stated)
